According to ChEMBL document CHEMBL5150021, “Identification of 5-(Aryl/Heteroaryl)amino-4-quinolones as Potent Membrane-Disrupting Agents to Combat Antibiotic-Resistant Gram-Positive Bacteria” (J Med Chem, 2022):
Converted amounts (≈) assume the structure as drawn.

tested on: Staphylococcus aureus; assay: Antibacterial activity against methicillin resistant Staphylococcus aureus FPR3757 assessed as inhibition of bacterial growth incubated for 24 hrs by CLSI based method; type: functional; conditions: read-out: MIC100
Procedure, shortened: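 It was mixed 1:1 with twofold serial compound dilutions and incubated stationary at 37 °C for 24 h. MIC was the lowest concentration giving complete inhibition of observable growth, with an oxacillin control.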

Structure (SMILES) | MIC [µg/mL]
Fc1ccc2c(Nc3ccc(C(F)(F)F)cn3)cc(C(F)(F)F)nc2c1 | 1 (≈ 2.66 µM)
Oc1cc(C(F)(F)F)nc2ccccc12 | 320 (≈ 1500 µM)
FC(F)(F)Oc1cccc(Nc2cc(C(F)(F)F)nc3cc(C(F)(F)F)ccc23)c1 | 8 (≈ 18.2 µM)
Fc1ccc2nc(C(F)(F)F)cc(Nc3ccc(C(F)(F)F)cn3)c2c1F | 16 (≈ 40.7 µM)
N#Cc1cccc(Nc2cc(C(F)(F)F)nc3cc(C(F)(F)F)ccc23)c1 | > 32
FC(F)(F)c1ccc(Nc2cc(N3CCNCC3)nc3cc(C(F)(F)F)ccc23)nc1 | 0.5 (≈ 1.13 µM)
FC(F)(F)c1ccc2c(Oc3ccc(Cl)c(Cl)c3)cc(C(F)(F)F)nc2c1 | > 32
FC(F)(F)c1ccc2c(Nc3ccc(C(F)(F)F)nc3)cc(C(F)(F)F)nc2c1 | > 32
FC(F)(F)c1ccc(Nc2cc(C(F)(F)F)nc3c(C(F)(F)F)cccc23)nc1 | 0.5 (≈ 1.18 µM)
COc1ccc2c(Nc3ccc(F)c(F)c3)cc(C(F)(F)F)nc2c1 | > 32
FC(F)(F)c1ccc2c(Nc3ccccc3)cc(C(F)(F)F)nc2c1 | 128 (≈ 359 µM)
FC(F)(F)c1ccc2c(Nc3ncccn3)cc(C(F)(F)F)nc2c1 | > 32
Fc1cc2nc(C(F)(F)F)cc(Nc3ccc(C(F)(F)F)cn3)c2cc1F | 0.25 (≈ 0.636 µM)
FC(F)(F)c1ccc2c(Nc3ccc(N4CCOCC4)cc3)cc(C(F)(F)F)nc2c1 | > 16
COc1cccc(Nc2cc(C(F)(F)F)nc3cc(C(F)(F)F)ccc23)c1 | > 64
FC(F)(F)Oc1cccc(Oc2cc(C(F)(F)F)nc3cc(C(F)(F)F)ccc23)c1 | > 32
CCc1ccc2c(O)cc(C(F)(F)F)nc2c1 | 640 (≈ 2650 µM)
O=C1Cc2cc(Nc3cc(C(F)(F)F)nc4cc(C(F)(F)F)ccc34)ccc2N1 | > 32
FC(F)(F)c1ccc2c(Nc3cccc4[nH]ncc34)cc(C(F)(F)F)nc2c1 | > 32
FC(F)(F)c1ccc2c(Nc3nccs3)cc(C(F)(F)F)nc2c1 | 1 (≈ 2.75 µM)
COc1ccc2c(Nc3cccc(OC(F)(F)F)c3)cc(C(F)(F)F)nc2c1 | > 32
O=c1cc(C(F)(F)F)[nH]c2cc(C(F)(F)F)ccc12 | 5 (≈ 17.8 µM)
FC(F)(F)c1ccc2c(N3CCc4cccnc43)cc(C(F)(F)F)nc2c1 | > 32
FC(F)c1cc(Nc2cccc(OC(F)(F)F)c2)c2ccc(C(F)(F)F)cc2n1 | 0.5 (≈ 1.18 µM)
FC(F)(F)c1ccc2c(Nc3cc(Cl)ccn3)cc(C(F)(F)F)nc2c1 | 2 (≈ 5.11 µM)
FC(F)(F)c1ccc2c(Nc3cccc(N4CCOCC4)c3)cc(C(F)(F)F)nc2c1 | > 16

Structure (SMILES) | MIC [µg/mL]
FC(F)(F)Oc1cccc(Nc2cc(C(F)(F)F)nc3c(OC(F)(F)F)cccc23)c1 | 1 (≈ 2.19 µM)
FC(F)(F)c1ccc2c(Nc3ccncc3)cc(C(F)(F)F)nc2c1 | > 32
FC(F)(F)c1ccc2c(NC[C@@H]3CCCN3)cc(C(F)(F)F)nc2c1 | > 32
FC(F)(F)Oc1cccc2c(Nc3ccc(Cl)c(Cl)c3)cc(C(F)(F)F)nc12 | 0.5 (≈ 1.13 µM)
FC(F)(F)c1ccc(Nc2cc(N3CCNCC3)c3ccc(C(F)(F)F)cc3n2)nc1 | 4 (≈ 9.06 µM)
Fc1cccc(Oc2cc(C(F)(F)F)nc3cc(C(F)(F)F)ccc23)c1 | > 32
CN(C)S(=O)(=O)c1ccc2c(Nc3ccc(F)c(F)c3)cc(C(F)(F)F)nc2c1 | > 32
FC(F)(F)c1ccc(Nc2nc(C(F)(F)F)nc3cc(C(F)(F)F)ccc23)nc1 | 2 (≈ 4.69 µM)
FC(F)c1cc(Nc2ccc(Cl)c(Cl)c2)c2ccc(C(F)(F)F)cc2n1 | 1 (≈ 2.46 µM)
O=c1cc(C(F)(F)F)[nH]c2cc(C(F)(F)F)cc(Nc3cccc4[nH]ncc34)c12 | 2 (≈ 4.85 µM)
CN(C)S(=O)(=O)c1ccc(Nc2cc(C(F)(F)F)cc3[nH]c(C(F)(F)F)cc(=O)c23)nc1 | 2 (≈ 4.16 µM)
CN(c1ccc(C(F)(F)F)cc1)c1cc(C(F)(F)F)nc2cc(C(F)(F)F)ccc12 | > 32
FC(F)(F)c1ccc2c(Nc3ccc(Cl)c(Cl)c3)nc(C(F)(F)F)nc2c1 | 0.5 (≈ 1.17 µM)
O=c1cc(C(F)(F)F)[nH]c2cc(F)cc(Nc3ccc(C(F)(F)F)cn3)c12 | 1 (≈ 2.56 µM)
FC(F)(F)Oc1cccc(Nc2cc(C(F)(F)F)nc3cc(OC(F)(F)F)ccc23)c1 | 1 (≈ 2.19 µM)
OC1CCCN(c2cc(C(F)(F)F)nc3cc(C(F)(F)F)ccc23)C1 (centres undefined) | > 32
CN(C)S(=O)(=O)c1ccc2c(Nc3ccc(C(F)(F)F)cn3)cc(C(F)(F)F)nc2c1 | 8 (≈ 17.2 µM)
Fc1ccc(Nc2cnnc3cc(C(F)(F)F)ccc23)cc1F | > 32
COC(=O)c1cc(Nc2cc(C(F)(F)F)nc3cc(C(F)(F)F)ccc23)ccn1 | > 32
CN(C)c1ccc(Nc2cc(C(F)(F)F)cc3[nH]c(C(F)(F)F)cc(=O)c23)nc1 | 2 (≈ 4.8 µM)
Oc1cc(C(F)(F)F)nc2cc(OC(F)(F)F)ccc12 | 4 (≈ 13.5 µM)
COc1ccc(Nc2cc(C(F)(F)F)nc3cc(C(F)(F)F)ccc23)cn1 | > 128
CSc1ccc2c(O)cc(C(F)(F)F)nc2c1 | 640 (≈ 2470 µM)
O[C@H]1C[C@H]2CC[C@@H](C1)N2c1cc(C(F)(F)F)nc2cc(C(F)(F)F)ccc12 | > 32
FC(F)(F)Oc1ccc2c(Nc3ccc(Cl)c(Cl)c3)cc(C(F)(F)F)nc2c1 | 0.5 (≈ 1.13 µM)

tested on: Erythrocyte; assay: Hemolytic activity in sheep erythrocytes at 32 ug/ml incubated for 1 hr; type: toxicity, cell-based, Ovis aries; conditions: dose 32 µg/ml
Procedure, shortened: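 4% sheep erythrocytes mixed 1:1 with twofold serial compound dilutions in PBS, incubated stationary 1 h at 37 °C, then centrifuged at 500g for 5 min. Supernatant A540 is measured and percent hemolysis is calculated relative to DMSO vehicle (0%) and Triton X-100 (100%). Triplicate, mean ± SD.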

Structure (SMILES) | Activity
Fc1ccc2c(Nc3ccc(C(F)(F)F)cn3)cc(C(F)(F)F)nc2c1 | Non-Toxic
Fc1cc2nc(C(F)(F)F)cc(Nc3ccc(C(F)(F)F)cn3)c2cc1F | Toxic
O=c1cc(C(F)(F)F)[nH]c2cc(F)cc(Nc3ccc(C(F)(F)F)cn3)c12 | Non-Toxic
